These results are taken from ChEMBL document CHEMBL2331347, “Biselectivity of isoDGR peptides for fibronectin binding integrin subtypes α5β1 and αvβ6: conformational control through flanking amino acids” (J Med Chem, 2013).

In general, IC50 refers to the concentration that inhibits the measured activity by half. Read a low IC50 as greater potency in that assay.

The structures appear in SMILES notation.

A short description of experiment [1]: Induction of focal adhesions formation in rat REF52 cells plated on 68 nm nanopatterned surfaces assessed as focal adhesion area after 4 hrs post cells plating by immunofluorescence microscopy. The class given is functional. The procedure, abridged:
(§1)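 REF52 rat embryonic fibroblasts (grown in DMEM with 10% FBS, 37 °C, 5% CO2) trypsinized and plated at 150 cells/mm2 in DMEM with 1% FBS on passivated gold nanopatterns (68 ± 9 nm spacing) functionalized with 25 μM peptide for 1 h. Fixed after 4 or 24 h, immunostained for paxillin, with phalloidin for actin and DAPI for nuclei, imaged at 63×.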

A short description of experiment [2]: Induction of focal adhesions formation in rat REF52 cells plated on 68 nm nanopatterned surfaces assessed as axial ratio after 4 hrs post cells plating by immunofluorescence microscopy. In kind it is functional. The procedure, abridged:
as §1

Experiment [3] can be described thus: Induction of focal adhesions formation in rat REF52 cells plated on 68 nm nanopatterned surfaces assessed as focal adhesion area after 24 hrs post cells plating by immunofluorescence microscopy. In kind it is functional. The procedure, abridged:
as §1

Experiment [4] can be described thus: Induction of focal adhesions formation in rat REF52 cells plated on 68 nm nanopatterned surfaces assessed as focal adhesion area width after 4 hrs post cells plating by immunofluorescence microscopy. In kind it is functional. The procedure, abridged: as §1
A short description of experiment [5]: Induction of focal adhesions formation in rat REF52 cells plated on 68 nm nanopatterned surfaces assessed as axial ratio after 24 hrs post cells plating by immunofluorescence microscopy. In kind it is functional. The procedure, abridged: as §1
A short description of experiment [6]: Induction of focal adhesions formation in rat REF52 cells plated on 68 nm nanopatterned surfaces assessed as focal adhesion total area/cell area ratio after 4 hrs post cells plating by immunofluorescence microscopy. The class given is functional. A digest of the protocol: as §1
The nature of experiment [7]: Induction of focal adhesions formation in rat REF52 cells plated on 68 nm nanopatterned surfaces assessed as focal adhesion area width after 24 hrs post cells plating by immunofluorescence microscopy. The class given is functional. A digest of the protocol: as §1
The target of experiment [8] is Integrin alpha-5/beta-1 (Homo sapiens, UniProt P05556+P08648). The experiment in a line: Inhibition of fibronectin binding to human Integrin alpha5beta1 receptor by competitive ELISA. The class given is protein-complex assay. A digest of the protocol:
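Plates coated overnight at 4 °C with 0.5 μg/mL fibronectin at pH 9.6, then blocked with 1% BSA in Tris buffer containing Ca, Mg and Mn. Soluble human α5β1 (1.0 μg/mL final) and inhibitor (0.00013−10 μM final) incubated 1 h at RT. Bound integrin detected with anti-CD49e and peroxidase secondary antibody, A450. Duplicates; IC50 taken as the inflection point of the inhibition curve.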

Experiment [9] can be described thus: Induction of focal adhesions formation in rat REF52 cells plated on 68 nm nanopatterned surfaces assessed as focal adhesion area length after 4 hrs post cells plating by immunofluorescence microscopy. The class given is functional. The procedure, abridged: as §1
Experiment [10] addresses Integrin alpha-V/beta-3 (Homo sapiens, UniProt P05106+P06756). The experiment in a line: Inhibition of vitronectin binding to Integrin alphaVbeta3 receptor (unknown origin) by competitive ELISA. The class given is protein-complex assay. In general terms: In an ELISA, binding on a coated surface is turned into a signal by an enzyme label.
Experiment [11] in a line: Induction of focal adhesions formation in rat REF52 cells plated on 68 nm nanopatterned surfaces assessed as focal adhesion total area/cell area ratio after 24 hrs post cells plating by immunofluorescence microscopy. In kind it is functional. The procedure, abridged:
as §1

Experiment [12] in a line: Induction of focal adhesions formation in rat REF52 cells plated on 68 nm nanopatterned surfaces assessed as focal adhesion area length after 24 hrs post cells plating by immunofluorescence microscopy. The class given is functional. A digest of the protocol:
as §1

In experiment [13] the target is Integrin alpha-IIb/beta-3 (Homo sapiens, UniProt P05106+P08514). The experiment is described as follows: Inhibition of fibrinogen binding to Integrin alpha2bbeta3 receptor (unknown origin) by competitive ELISA. In kind it is protein-complex assay.
Experiment [14] deals with Integrin alpha-V/beta-6 (Homo sapiens, UniProt P06756+P18564). The experiment in a line: Inhibition of latency-associated peptide binding to Integrin alphaVbeta6 receptor (unknown origin) by competitive ELISA. The class given is protein-complex assay. The procedure, abridged: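 LAP coated at 0.4 μg/mL; soluble αvβ6 at 0.25 μg/mL final, mixed with serially diluted inhibitor. Bound integrin detected with anti-human αv antibody (1:500), then peroxidase secondary antibody (2.0 μg/mL), A450. Blocking, washing and curve analysis as for the α5β1 ELISA; IC50 from the inflection point.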

Experiment [15] has as its target Integrin alpha-V/beta-5 (Homo sapiens, UniProt P06756+P18084). The experiment in a line: Inhibition of vitronectin binding to Integrin alphaVbeta5 receptor (unknown origin) by competitive ELISA. The class given is protein-complex assay.

With `N=C(N)NCCC[C@@H]1NC(=O)[C@H](CCCCNC(=O)CCSCCOCCOCCOCCOCCOCCOCCO)NC(=O)[C@@H](Cc2ccccc2)NC(=O)[C@H](CC(=O)O)NC(=O)CNC1=O`, the Activity in experiment [1] was 3.4 um2; in experiment [3], 4.12 um2; in experiment [4], 1.25 um; in [7], 1.31 um; in experiment [9] it was 3.78 um; in experiment [12], 4.17 um. Further, the Ratio in experiment [2] is reported as 3.24; in experiment [5] it was 3.42; in [6] it was 0.093; in experiment [11], 0.076. Also, the concentration for half-maximal inhibition (IC50) in experiment [8] worked out at 197 nM; in experiment [10] it was 13.6 nM.

Consider `NC(N)=NCCC[C@@H]1NC(=O)CNC(=O)C[C@@H](C(=O)O)NC(=O)[C@@H](c2ccccc2)NC(=O)[C@H](CCC(=O)O)NC1=O`, for which the IC50 in experiment [8] was 92 nM; in experiment [10] it was 3870 nM.

`CC(C)[C@@H]1NC(=O)[C@H](CCCN=C(N)N)NC(=O)CNC(=O)C[C@@H](C(=O)O)NC(=O)[C@@H](c2ccccc2)NC1=O`: the results for the IC50 in experiment [8] and in [10] were 115 nM and 576 nM, respectively.

Take `CC(C)[C@H]1NC(=O)[C@H](CCCN=C(N)N)NC(=O)CNC(=O)C[C@@H](C(=O)O)NC(=O)[C@@H](c2ccccc2)NC1=O`: the IC50 in experiment [8] is 7.3 nM; in experiment [10], above 10000 nM.

Take `N=C(N)NCCC[C@@H]1NC(=O)CNC(=O)C[C@@H](C(=O)O)NC(=O)[C@@H](c2ccccc2)NC(=O)[C@@H](CCCCN)NC1=O`: the IC50 in experiment [13] was above 10000 nM; in experiment [14], 19 nM; in experiment [15], above 10000 nM; in [8], 8.7 nM; in experiment [10], above 10000 nM.

With `N=C(N)NCCC[C@@H]1NC(=O)[C@H](CCCCN)NC(=O)[C@@H](Cc2ccccc2)NC(=O)[C@H](CC(=O)O)NC(=O)CNC1=O`, the IC50 in experiment [13] is above 10000 nM; in experiment [14], 68 nM; in experiment [15], 310 nM; in [8], 133 nM.

In the case of `N=C(N)NCCC[C@@H]1NC(=O)CNC(=O)C[C@@H](C(=O)O)NC(=O)[C@@H](c2ccccc2)NC(=O)[C@H]2CCCN2C1=O`, the figures for the IC50 in experiment [8] and in experiment [10] were 7 nM and above 10000 nM, respectively.

As for `Cc1ccnc(NCCCC(=O)NCC(=O)NC(CC(=O)O)c2ccc(-c3cccc4ccccc34)cc2)c1` (stereo unspecified), the concentration for half-maximal inhibition (IC50) in [13] was above 10000 nM; in experiment [14] it was 4 nM; in [15], above 10000 nM; in experiment [8], 2810 nM; in [10] it was above 10000 nM.

Consider `NC(N)=NCCC[C@@H]1NC(=O)CNC(=O)C[C@@H](C(=O)O)NC(=O)[C@@H](c2ccccc2)NC(=O)[C@H](Cc2ccc(O)cc2)NC1=O`, for which the IC50 in [8] is 39 nM; in experiment [10], above 10000 nM.

With `N=C(N)NCCC[C@@H]1NC(=O)CNC(=O)C[C@@H](C(=O)O)NC(=O)[C@@H](c2ccccc2)NC(=O)[C@@H](CCCCNC(=O)CCSCCOCCOCCOCCOCCOCCOCCO)NC1=O`, the Activity in experiment [1] came out at 1.24 um2; in [3], 2.61 um2; in experiment [4], 0.51 um; in experiment [7], 0.9 um; in experiment [9], 2.92 um; in experiment [12], 3.94 um. Also, the Ratio in experiment [2] came out at 6.01; in experiment [5], 4.68; in experiment [6], 0.07; in experiment [11], 0.079. The results for the IC50 in experiment [8] and in [10] were 27 nM and above 10000 nM, respectively.

For `NC(N)=NCCC[C@@H]1NC(=O)CNC(=O)C[C@@H](C(=O)O)NC(=O)[C@@H](c2ccccc2)NC(=O)[C@H](Cc2c[nH]c3ccccc23)NC1=O`, the IC50 in [8] is 72 nM; in experiment [10] it was above 10000 nM.

For the molecule `NC(N)=NCCC[C@@H]1NC(=O)CNC(=O)C[C@@H](C(=O)O)NC(=O)[C@@H](c2ccccc2)NC(=O)[C@@H](CCC(=O)O)NC1=O`, the results for the IC50 in [8] and in [10] were 11 nM and above 10000 nM, respectively.

In the case of `NC(N)=NCCC[C@@H]1NC(=O)CNC(=O)C[C@@H](C(=O)O)NC(=O)[C@@H](c2ccccc2)NC(=O)[C@@H](Cc2ccc(O)cc2)NC1=O`, the IC50 in [8] was 8.7 nM; in experiment [10], above 10000 nM.

Take `NCCCC[C@@H]1NC(=O)[C@H](CCCN=C(N)N)NC(=O)CNC(=O)C[C@@H](C(=O)O)NC(=O)[C@@H](c2ccccc2)NC1=O`: the IC50 was above 10000 nM in [13]; 140 nM in [14]; above 10000 nM in [15]; 94 nM in experiment [8]; 516 nM in [10].

For the molecule `N=C(N)NCCC[C@@H]1NC(=O)CNC(=O)C[C@@H](C(=O)O)NC(=O)[C@@H](c2ccccc2)NC(=O)CNC1=O`, the IC50 in experiment [13] was above 10000 nM; in experiment [14], 106 nM; in experiment [15] it was above 10000 nM; in [8], 19 nM; in experiment [10], above 1000 nM.

For the molecule `NC(N)=NCCC[C@@H]1NC(=O)CNC(=O)C[C@@H](C(=O)O)NC(=O)[C@@H](c2ccccc2)NC(=O)[C@@H](Cc2c[nH]c3ccccc23)NC1=O`, the IC50 in experiment [13] was above 10000 nM; in [14] it was 92 nM; in experiment [15], above 10000 nM; in experiment [8] it was 5.5 nM; in experiment [10], above 10000 nM.

On to `NC(N)=NCCC[C@@H]1NC(=O)CNC(=O)C[C@@H](C(=O)O)NC(=O)[C@@H](c2ccccc2)NC(=O)[C@@H]2CCCN2C1=O`, for which the IC50 in experiment [8] came to 111 nM; in experiment [10] it was 675 nM.
